From ChEMBL document CHEMBL1127564, “Studies on neurokinin antagonists. 4. Synthesis and structure-activity relationships of novel dipeptide substance P antagonists: N2-[(4R)-4-hydroxy-1-[(1-methyl-1H-indol-3-yl)carbonyl]-L-prolyl]-N- methyl-N-(phenylmethyl)-3-(2-naphthyl)-L-alaninamide and its related compounds” (J Med Chem, 1994)
pIC50: −log10 of the molar value.

Key:
Cavia porcellus [1] = experiment: In vivo inhibitory activity against airway edema induced by Substance P at a dose 10 mg/kg administered orally; format: functional; conditions: route oral
Method in brief: (§1)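 Male Hartley guinea pigs dosed orally with drug in DMSO solution, or with vehicle, 30 min before intravenous SP (1.3 μg/kg) given with Evans Blue (20 mg/kg) and heparin (200 IU/kg). Trachea and main bronchi removed 10 min after challenge; dye extracted and read at 620 nm. Percent inhibition of edema reported, two animals per experiment.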

Substance-P receptor = Substance-P receptor (Cavia porcellus, UniProt P30547); experiment: In vitro binding affinity against substance P receptor using [3H]SP as radioligand in guinea pig lung membrane; format: cell membranes
Substance-P receptor, sequence (P30547 whole entry): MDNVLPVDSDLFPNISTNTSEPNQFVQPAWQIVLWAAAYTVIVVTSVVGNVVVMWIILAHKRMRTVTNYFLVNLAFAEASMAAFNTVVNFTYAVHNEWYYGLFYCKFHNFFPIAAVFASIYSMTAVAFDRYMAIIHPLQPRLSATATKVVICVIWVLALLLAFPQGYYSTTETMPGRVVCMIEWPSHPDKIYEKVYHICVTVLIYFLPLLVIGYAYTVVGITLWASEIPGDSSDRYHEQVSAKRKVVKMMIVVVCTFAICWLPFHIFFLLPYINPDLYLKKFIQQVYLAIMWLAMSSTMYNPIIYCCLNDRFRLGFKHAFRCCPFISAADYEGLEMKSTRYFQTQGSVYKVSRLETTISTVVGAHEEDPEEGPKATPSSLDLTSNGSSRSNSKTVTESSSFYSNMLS
Method in brief: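 Guinea pig lung membranes incubated with 1 nM [3H]SP, with or without test compound, 0.5 h at 4 °C in 50 mM Tris-HCl pH 7.5, 5 mM MnCl2, 0.02% BSA, chymostatin, leupeptin, bacitracin. Filtered on glass-fibre filters, radioactivity counted by scintillation. Specific binding defined as that displaced by 5 μM unlabeled SP. IC50 estimated from the displacement curve. Duplicate assays, usually a single experiment.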

Cavia porcellus [2] = experiment: In vivo inhibitory activity against airway edema induced by Substance P at a dose 100 mg/kg administered orally; format: functional; conditions: route oral; method in brief: as §1

SMILES | inhibition in vivo at 10 mg/kg (Cavia porcellus [1]) | pIC50 (Substance-P receptor; read-out: IC50) | inhibition in vivo at 100 mg/kg (Cavia porcellus [2]) | IC50 (Substance-P receptor) | pIC50 (Substance-P receptor)
CC(C)n1cc(C(=O)N2C[C@H](O)CC2C(=O)N[C@H](Cc2ccccc2)C(=O)N(C)Cc2ccccc2)c2ccccc21 (stereo not given in full) | 48% | 7.80 | – | – | –
CN(Cc1ccccc1)C(=O)[C@@H](Cc1ccccc1)NC(=O)C1C[C@@H](O)CN1C(=O)c1cc2ccccc2s1 (stereo not given in full) | 37% | 7.70 | – | – | –
CN(Cc1ccccc1)C(=O)[C@@H](Cc1ccc([N+](=O)[O-])cc1)NC(=O)C1C[C@@H](O)CN1C(=O)c1cn(C)c2ccccc12 (stereo not given in full) | 19% | 8.15 | 39% | – | –
CN(Cc1ccccc1)C(=O)[C@@H](Cc1ccccc1)NC(=O)C1C[C@@H](O)CN1C(=O)c1cn(CC(=O)O)c2ccccc12 (stereo not given in full) | – | 7.30 | – | – | –
CN(Cc1ccccc1)C(=O)[C@@H](Cc1cn(C=O)c2ccccc12)NC(=O)C1C[C@@H](O)CN1C(=O)c1cn(C)c2ccccc12 (stereo not given in full) | – | 8.46 | 21% | – | –
CN(Cc1ccccc1)C(=O)[C@@H](Cc1csc2ccccc12)NC(=O)C1C[C@@H](O)CN1C(=O)c1cn(C)c2ccccc12 (stereo not given in full) | 34% | 7.99 | 99% | – | –
CN(Cc1ccccc1)C(=O)[C@@H](Cc1ccccc1F)NC(=O)C1C[C@@H](O)CN1C(=O)c1cn(C)c2ccccc12 (stereo not given in full) | – | 7.85 | 35% | – | –
CN(Cc1ccccc1)C(=O)[C@@H](Cc1ccccc1)NC(=O)C1CCN1C(=O)c1c[nH]c2ccccc12 (stereo not given in full) | – | 8.10 | – | – | –
CN(Cc1ccccc1)C(=O)[C@@H](Cc1ccccc1)NC(=O)C1C[C@@H](O)CN1C(=O)/C=C/c1ccccc1 (stereo not given in full) | 47% | 8.05 | – | – | –
CN(Cc1ccccc1)C(=O)[C@@H](Cc1ccc2cc(Cl)ccc2c1)NC(=O)C1C[C@@H](O)CN1C(=O)c1cn(C)c2ccccc12 (stereo not given in full) | – | 7.56 | – | – | –
CN(Cc1ccccc1)C(=O)[C@@H](Cc1ccccc1)NC(=O)C1C[C@@H](O)CN1C(=O)c1cn(C)c2ccccc12 (stereo not given in full) | 51% | – | 75% | – | –
CN(Cc1ccccc1)C(=O)[C@@H](Cc1ccccc1)NC(=O)[C@H]1CCCN1C(=O)c1c[nH]c2ccccc12 | – | – | – | Not Active | –
Cc1ccc2cc(C[C@@H](NC(=O)C3C[C@@H](O)CN3C(=O)c3cn(C)c4ccccc34)C(=O)N(C)Cc3ccccc3)ccc2c1 (stereo not given in full) | – | – | 28% | – | 7.64
CN(Cc1ccccc1)C(=O)[C@@H](Cc1ccc2ccccc2c1)NC(=O)C1C[C@@H](O)CN1C(=O)c1cn(C)c2ccccc12 (stereo not given in full) | 86% | 8.77 | 94% | – | –
CN(Cc1ccccc1)C(=O)[C@@H](Cc1ccc2c(c1)CCCC2)NC(=O)C1C[C@@H](O)CN1C(=O)c1cn(C)c2ccccc12 (stereo not given in full) | 69% | 7.94 | 87% | – | –
COc1ccc(C[C@@H](NC(=O)C2C[C@@H](O)CN2C(=O)c2cn(C)c3ccccc23)C(=O)N(C)Cc2ccccc2)cc1 (stereo not given in full) | 29% | 8.12 | 91% | – | –
CN(Cc1ccccc1)C(=O)[C@@H](Cc1c[nH]c2ccccc12)NC(=O)C1C[C@@H](O)CN1C(=O)c1cn(C)c2ccccc12 (stereo not given in full) | – | 8.77 | 7% | – | –
CN(Cc1ccccc1)C(=O)[C@@H](Cc1ccc2c(c1)OCCO2)NC(=O)C1C[C@@H](O)CN1C(=O)c1cn(C)c2ccccc12 (stereo not given in full) | – | 8.96 | 1% | – | –
CN(Cc1ccccc1)C(=O)[C@@H](Cc1ccc(NS(C)(=O)=O)cc1)NC(=O)C1C[C@@H](O)CN1C(=O)c1cn(C)c2ccccc12 (stereo not given in full) | – | 7.60 | 0% | – | –

SMILES | inhibition in vivo at 10 mg/kg (Cavia porcellus [1]) | pIC50 (Substance-P receptor; read-out: IC50) | inhibition in vivo at 100 mg/kg (Cavia porcellus [2]) | IC50 (Substance-P receptor) | pIC50 (Substance-P receptor)
CN(Cc1ccccc1)C(=O)[C@@H](Cc1ccc(F)cc1)NC(=O)C1C[C@@H](O)CN1C(=O)c1cn(C)c2ccccc12 (stereo not given in full) | 30% | – | 96% | – | 8.37
CN(Cc1ccccc1)C(=O)[C@@H](Cc1cccc(F)c1)NC(=O)C1C[C@@H](O)CN1C(=O)c1cn(C)c2ccccc12 (stereo not given in full) | – | – | 85% | – | 8.04
CN(Cc1ccccc1)C(=O)[C@@H](Cc1cccc(C(F)(F)F)c1)NC(=O)C1C[C@@H](O)CN1C(=O)c1cn(C)c2ccccc12 (stereo not given in full) | – | – | 66% | – | 8.46
CN(Cc1ccccc1)C(=O)[C@@H](Cc1ccc(C(F)(F)F)cc1)NC(=O)C1C[C@@H](O)CN1C(=O)c1cn(C)c2ccccc12 (stereo not given in full) | 83% | – | 94% | – | 8.31
CN(Cc1ccccc1)C(=O)[C@@H](Cc1ccc(O)cc1)NC(=O)C1C[C@@H](O)CN1C(=O)c1cn(C)c2ccccc12 (stereo not given in full) | – | – | 11% | – | 8.74
CN(C)CCn1cc(C(=O)N2C[C@H](O)CC2C(=O)N[C@H](Cc2ccccc2)C(=O)N(C)Cc2ccccc2)c2ccccc21 (stereo not given in full) | 2% | 8.46 | – | – | –
CN(Cc1ccccc1)C(=O)[C@@H](Cc1ccccc1)NC(=O)C(CCCCN)NC(=O)c1c[nH]c2ccccc12 (stereo not given in full) | – | 7.85 | – | – | –
CN(Cc1ccccc1)C(=O)[C@@H](Cc1ccc(N)cc1)NC(=O)C1C[C@@H](O)CN1C(=O)c1cn(C)c2ccccc12 (stereo not given in full) | – | 8.27 | 0% | – | –
CN(Cc1ccccc1)C(=O)[C@@H](Cc1ccccc1)NC(=O)C1C[C@@H](O)CN1C(=O)CCc1ccccc1 (stereo not given in full) | 4% | 7.85 | – | – | –
CN(Cc1ccccc1)C(=O)[C@@H](Cc1ccccc1)NC(=O)C1CCC(O)CN1C(=O)c1c[nH]c2ccccc12 (stereo not given in full) | – | 6.54 | – | – | –
CN(Cc1ccccc1)C(=O)[C@@H](Cc1ccccc1)NC(=O)C(CC(=O)O)NC(=O)c1c[nH]c2ccccc12 (stereo not given in full) | – | – | – | Not Active | –
CN(Cc1ccccc1)C(=O)[C@@H](Cc1ccccc1)NC(=O)C(CC(N)=O)NC(=O)c1c[nH]c2ccccc12 (stereo not given in full) | – | 8.05 | – | – | –
CN(Cc1ccccc1)C(=O)[C@@H](Cc1ccccc1)NC(=O)C(CO)NC(=O)c1c[nH]c2ccccc12 (stereo not given in full) | – | 7.96 | – | – | –
CN(Cc1ccccc1)C(=O)[C@@H](Cc1ccccc1)NC(=O)C1C[C@@H](O)CN1C(=O)c1[nH]nc2ccccc12 (stereo not given in full) | 0% | 8.30 | – | – | –
CN(Cc1ccccc1)C(=O)[C@@H](Cc1ccccc1)NC(=O)C1C[C@@H](O)CN1C(=O)CCCc1ccccc1 (stereo not given in full) | – | – | – | – | 7.49
CN(Cc1ccccc1)C(=O)[C@@H](Cc1ccccc1)NC(=O)C1C[C@@H](O)CN1C(=O)Cc1ccccc1 (stereo not given in full) | – | 6.86 | – | – | –
CN(Cc1ccccc1)C(=O)[C@@H](Cc1ccccc1)NC(=O)C1CCCN1C(=O)c1c[nH]c2ccccc12 (stereo not given in full) | – | 8.27 | – | – | –
CN(Cc1ccccc1)C(=O)C(Cc1ccccc1)NC(=O)C1C[C@H](O)CN1C(=O)c1c[nH]c2ccccc12 (single isomer, unassigned) | – | 8.34 | – | – | –
CN(Cc1ccccc1)C(=O)C(Cc1ccccc1)NC(=O)C1C[C@@H](O)CN1C(=O)c1c[nH]c2ccccc12 (single isomer, unassigned) | – | 8.13 | 8% | – | –
